We go through 4 molecules from ChEMBL document CHEMBL4373733, “Reinvestigating the synthesis and efficacy of small benzimidazole derivatives as presequence protease enhancers” (Eur J Med Chem, 2019).

Series [1] deals with T1, Presequence protease, mitochondrial (Homo sapiens) (UniProt Q5JRX3).
T1 sequence (whole entry): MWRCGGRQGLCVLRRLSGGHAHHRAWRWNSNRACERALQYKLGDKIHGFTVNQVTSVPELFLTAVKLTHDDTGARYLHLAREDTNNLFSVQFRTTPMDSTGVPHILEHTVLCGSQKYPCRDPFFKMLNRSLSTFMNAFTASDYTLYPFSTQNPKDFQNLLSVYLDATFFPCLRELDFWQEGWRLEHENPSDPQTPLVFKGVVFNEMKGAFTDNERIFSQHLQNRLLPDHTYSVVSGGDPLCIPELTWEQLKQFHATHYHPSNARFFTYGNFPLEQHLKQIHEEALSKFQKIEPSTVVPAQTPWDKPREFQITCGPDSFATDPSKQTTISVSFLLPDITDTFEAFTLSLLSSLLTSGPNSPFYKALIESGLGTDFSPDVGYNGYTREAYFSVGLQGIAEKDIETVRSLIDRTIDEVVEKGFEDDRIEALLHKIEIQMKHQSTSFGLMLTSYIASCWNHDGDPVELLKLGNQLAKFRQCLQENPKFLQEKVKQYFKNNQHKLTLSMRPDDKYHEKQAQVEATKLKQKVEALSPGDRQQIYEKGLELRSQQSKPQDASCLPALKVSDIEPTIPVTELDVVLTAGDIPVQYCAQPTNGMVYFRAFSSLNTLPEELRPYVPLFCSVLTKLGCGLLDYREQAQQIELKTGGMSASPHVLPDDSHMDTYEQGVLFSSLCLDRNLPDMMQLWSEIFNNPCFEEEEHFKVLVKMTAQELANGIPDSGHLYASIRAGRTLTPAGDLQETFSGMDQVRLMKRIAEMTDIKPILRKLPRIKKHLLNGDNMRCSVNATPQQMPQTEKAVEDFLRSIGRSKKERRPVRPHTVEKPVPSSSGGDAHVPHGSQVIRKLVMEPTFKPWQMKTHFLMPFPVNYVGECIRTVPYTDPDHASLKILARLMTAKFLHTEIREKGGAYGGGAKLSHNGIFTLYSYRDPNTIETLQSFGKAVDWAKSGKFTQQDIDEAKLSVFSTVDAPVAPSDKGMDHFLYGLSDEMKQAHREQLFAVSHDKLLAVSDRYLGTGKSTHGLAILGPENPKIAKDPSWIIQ
Briefly: Agonist activity at recombinant human N-terminal His6-tagged PreP expressed in Escherichia coli expression system assessed as increase in degradation of substrate V at 0.0001 to 10 uM measured every 30 sec for 10 mins by fluorometry. The procedure, abridged:
(§1)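 hPreP expressed in E. coli at 25 °C (300μM IPTG, 16 h), purified by Ni-NTA, Source Q and Superdex 200, stored at −80 °C. Reaction: 0.1 μg (or 1 μg) hPreP in 20 mM HEPES pH 8.0, 10 mM MgCl₂, with substrate V (0.1 or 1.4 μg), 200 or 250 μl, room temperature (24–26 °C) or 37 °C. Fluorescence ex 320/em 405 nm. Degradation rate averaged over four independent experiments, mean ± SD.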

Substrate in series [2]: Nc1ccc([N+](=O)[O-])cc1/N=C/c1cc(Br)ccc1O
As to the kind of experiment: (§2) Agonist activity at recombinant human N-terminal His6-tagged PreP expressed in Escherichia coli expression system assessed as increase in degradation of substrate V by measuring catalytic rate at 0.01 uM measured every 30 sec for 10 mins by fluorometry (reference value: 1.4 +/- 0.1 /min). The procedure, abridged: as §1

Substrate in series [3]: O=[N+]([O-])c1ccc2nc(-c3cc(Br)ccc3O)n(Cc3cc(Br)ccc3O)c2c1
Described as §2. The procedure, abridged: as §1

Substrate in series [4]: Nc1ccc([N+](=O)[O-])cc1/N=C/c1cc(Br)ccc1O
Briefly: (§3) Agonist activity at recombinant human N-terminal His6-tagged PreP expressed in Escherichia coli expression system assessed as increase in degradation of substrate V by measuring catalytic rate at 0.1 uM measured every 30 sec for 10 mins by fluorometry (reference value: 1.4 +/- 0.1 /min). The procedure, abridged: as §1

Substrate in series [5]: O=[N+]([O-])c1ccc2nc(-c3cc(Br)ccc3O)n(Cc3cc(Br)ccc3O)c2c1
The series is described as §3. The essentials:
as §1

Substrate in series [6]: Nc1ccc([N+](=O)[O-])cc1/N=C/c1cc(Br)ccc1O
As to the kind of experiment: (§4) Agonist activity at recombinant human N-terminal His6-tagged PreP expressed in Escherichia coli expression system assessed as increase in degradation of substrate V by measuring catalytic rate at 1 uM measured every 30 sec for 10 mins by fluorometry (reference value: 1.4 +/- 0.1 /min). The procedure, abridged:
as §1

Substrate in series [7]: O=[N+]([O-])c1ccc2nc(-c3cc(Br)ccc3O)n(Cc3cc(Br)ccc3O)c2c1
Described as §4. The essentials: as §1

Substrate in series [8]: O=[N+]([O-])c1ccc2nc(-c3cc(Br)ccc3O)n(Cc3cc(Br)ccc3O)c2c1
As to the kind of experiment: Agonist activity at recombinant human N-terminal His6-tagged PreP expressed in Escherichia coli expression system assessed as increase in degradation of substrate V by measuring catalytic rate at 10 uM measured every 30 sec for 10 mins by fluorometry (reference value: 1.4 +/- 0.1 /min). The essentials: as §1

For series [9], the target named is Presequence protease, mitochondrial (Homo sapiens) (UniProt Q5JRX3). Briefly: Agonist activity at recombinant human N-terminal His6-tagged PreP expressed in Escherichia coli expression system assessed as increase in degradation of substrate V by measuring catalytic rate at 10 uM measured every 30 sec for 10 mins by fluorometry (reference value: 1.4 +/- 0.1 /min).

Calls of active or inactive are those of the source. No cut-off for these calls is given here.

`O=[N+]([O-])c1ccc2[nH]c(-c3cc(Br)ccc3O)nc2c1`: in [1], the result was inactive.
Still for that read-out and setting: then `Nc1ccc([N+](=O)[O-])cc1/N=C/c1cc(Br)ccc1O`, with “inactive”; and `O=[N+]([O-])c1ccc2nc(-c3cc(Br)ccc3O)n(Cc3cc(Br)ccc3O)c2c1`, with “inactive”.

B1: Presequence protease, mitochondrial (Homo sapiens), Q5JRX3 (protein)
chain: T1 sequence (whole entry)
As to B1, the catalytic constant (kcat) in series [2] stood at 0.0233 s⁻¹; in series [3], 0.0183 s⁻¹; in [4] it was 0.02 s⁻¹; in series [5] it was 0.02 s⁻¹; in series [6], 0.0217 s⁻¹; in [7] it was 0.0217 s⁻¹. Moreover, the catalytic constant (kcat) amounted to 0.0233 s⁻¹ in series [8] and 0.0217 s⁻¹ in series [9].
